Measured values reported in ChEMBL document CHEMBL4219193, “Synthesis, biological evaluation and molecular docking study of 1-amino-2-aroylnaphthalenes against prostate cancer” (Bioorg Med Chem Lett, 2018).
Calls of active or inactive are those of the source.

What was measured:
Assay type in all cases: cell-based
[1] = target: RAC-alpha serine/threonine-protein kinase (Homo sapiens) (UniProt P31749); experiment: Inhibition of AKT1 phosphorylation in human PC3 cells at 14 uM after 12 to 24 hrs by Western blot analysis
How it was run: (§1)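 Immunoblotting of PC-3 lysates for procaspase 8, procaspase 9 and phosphorylated Akt1, 2 and 3 after treatment at 14 µM, with samples collected at different time points.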

[2] = target: RAC-beta serine/threonine-protein kinase (Homo sapiens) (UniProt P31751); experiment: Inhibition of AKT2 phosphorylation in human PC3 cells at 14 uM after 12 to 24 hrs by Western blot analysis; how it was run: as §1
[3] = target: RAC-gamma serine/threonine-protein kinase (Homo sapiens) (UniProt Q9Y243); experiment: Inhibition of AKT3 phosphorylation in human PC3 cells at 14 uM after 12 to 24 hrs by Western blot analysis; how it was run: as §1

Measured: inhibition

RAC-alpha serine/threonine-protein kinase (Homo sapiens), sequence (P31749 whole entry): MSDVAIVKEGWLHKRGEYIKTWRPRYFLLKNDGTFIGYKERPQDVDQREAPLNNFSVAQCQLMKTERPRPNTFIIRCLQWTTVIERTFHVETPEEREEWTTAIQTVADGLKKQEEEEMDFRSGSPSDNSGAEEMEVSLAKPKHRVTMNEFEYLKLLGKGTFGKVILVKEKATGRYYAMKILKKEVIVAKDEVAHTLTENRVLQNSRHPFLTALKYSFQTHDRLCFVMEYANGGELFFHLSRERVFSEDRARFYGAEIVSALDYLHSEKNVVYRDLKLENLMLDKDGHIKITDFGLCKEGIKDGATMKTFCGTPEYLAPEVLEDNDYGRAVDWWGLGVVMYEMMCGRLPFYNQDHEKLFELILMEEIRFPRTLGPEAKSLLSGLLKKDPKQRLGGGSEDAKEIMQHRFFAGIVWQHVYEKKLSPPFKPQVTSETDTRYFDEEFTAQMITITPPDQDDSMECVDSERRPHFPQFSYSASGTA
RAC-beta serine/threonine-protein kinase (Homo sapiens), sequence (P31751 whole entry): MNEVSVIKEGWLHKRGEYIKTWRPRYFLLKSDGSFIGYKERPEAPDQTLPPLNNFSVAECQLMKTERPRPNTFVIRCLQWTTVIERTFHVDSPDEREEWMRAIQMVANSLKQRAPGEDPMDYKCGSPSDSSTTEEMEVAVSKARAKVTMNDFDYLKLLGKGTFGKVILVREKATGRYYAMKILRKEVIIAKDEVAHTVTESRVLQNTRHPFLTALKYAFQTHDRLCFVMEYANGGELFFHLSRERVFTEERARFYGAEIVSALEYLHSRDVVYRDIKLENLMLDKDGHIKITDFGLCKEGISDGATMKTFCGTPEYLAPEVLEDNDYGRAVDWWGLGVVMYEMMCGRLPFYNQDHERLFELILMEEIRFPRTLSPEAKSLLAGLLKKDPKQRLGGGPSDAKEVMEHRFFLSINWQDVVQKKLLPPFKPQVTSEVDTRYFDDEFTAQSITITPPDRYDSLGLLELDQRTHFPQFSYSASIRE
RAC-gamma serine/threonine-protein kinase (Homo sapiens), sequence (Q9Y243 whole entry): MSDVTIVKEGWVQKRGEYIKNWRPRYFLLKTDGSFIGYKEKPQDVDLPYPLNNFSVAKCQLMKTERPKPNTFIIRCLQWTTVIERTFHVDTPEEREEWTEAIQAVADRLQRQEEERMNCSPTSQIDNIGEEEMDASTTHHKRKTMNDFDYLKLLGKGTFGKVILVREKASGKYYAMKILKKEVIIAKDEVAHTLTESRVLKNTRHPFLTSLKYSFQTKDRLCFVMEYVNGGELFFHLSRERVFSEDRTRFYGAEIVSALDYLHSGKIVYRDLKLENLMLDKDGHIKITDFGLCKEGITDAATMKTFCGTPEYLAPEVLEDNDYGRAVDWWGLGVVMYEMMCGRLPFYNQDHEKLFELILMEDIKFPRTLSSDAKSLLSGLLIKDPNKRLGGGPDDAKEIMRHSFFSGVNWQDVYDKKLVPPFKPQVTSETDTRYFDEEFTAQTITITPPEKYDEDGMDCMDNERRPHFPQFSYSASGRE

CSc1c(C(=O)c2ccc(Br)cc2)c(N)c2ccccc2c1C#N
active: [1] | [2] | [3]
